Test results taken from publication PMC9123270 (The Journal of Biological Chemistry, 2022).
“And” between values parts separate entries of the source, which are not always exact repeats. Identical values can stand only once. One block for each molecule: values may come before it.

Columns and labels:
[1] = molecular target: Anopheles gambiae D7 long-form salivary protein AngaD7L2 (Anopheles gambiae); test: SPR
normal control plasma [2] = test: Plasma recalcification assay; type: biochemical, human
normal control plasma [3] = test: Prothrombin; type: biochemical, human; settings: recombinant protein 15 μM, 5 μl in 50 μl plasma
Outline: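 Normal control plasma (50 μl) was incubated 2 min at 37 °C with 5 μl of test protein (15 μM in Hepes buffer), Hepes buffer (negative control) or 3 μM Alboserpin (positive control). PT was started by adding Neoplastine CI Plus reagent, and clotting time was recorded with stirring. Run in triplicate.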

normal control plasma [4] = test: Activated partial thromboplastin; type: biochemical, human; settings: recombinant protein 15 μM, 5 μl in 50 μl plasma
Outline: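 Plasma (50 μl) was preincubated 2 min at 37 °C with 5 μl of test protein (15 μM in Hepes buffer), Hepes buffer (negative control) or 3 μM Alboserpin (positive control). aPTT reagent was added for 3 min at 37 °C, then clotting was started with prewarmed 25 mM CaCl2. Clotting time was recorded on a coagulation analyzer and converted to ratios. Run in triplicate.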

[5] = PEAQ-ITC screen against five biogenic amines and five lipids; type: binding; settings: leukotrienes other than LTC4
Outline: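 Isothermal titration calorimetry in TBS (20 mM Tris–HCl, 150 mM NaCl, pH 7.4) at 30 °C, 750 rpm. Protein at 5 μM was titrated with 10 μl injections of ligand at 50 μM every 150 s. Lipid ligands were dried under nitrogen, resuspended in TBS, vortexed and sonicated 10 min. Samples were degassed. Data were fitted to a single-site model. At least three replicates.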

[6] = tested on: Human platelet-rich plasma; test: Platelet aggregation assay; type: cell-based
[7] = tested on: Third-order mesenteric arteries; test: Vasoconstriction by pressure myography in isolated mesenteric arteries; set-up: species or system C57Bl/6J mice; settings: for LogIC50 of vasoconstriction to U-46619: n = 6

Kd [1]: 8.47 nM
koff [1]: 0.00696 s⁻¹
kon [1]: 99200 M⁻¹ s⁻¹
Molecule: human coagulation factor XI (natural protein)

Kd [1]: 16.4 nM
koff [1]: 0.0169 s⁻¹
kon [1]: 125000 M⁻¹ s⁻¹
Molecule: human coagulation factor XII (natural protein)

The remaining lines, values behind:

Molecule: human coagulation factor XIIa (enzyme)
Kd [1]: 5.03 nM
koff [1]: 0.403 s⁻¹
kon [1]: 2.03e+08 M⁻¹ s⁻¹

B1: AngaD7L2: Recombinant Anopheles gambiae D7 long-form salivary protein, 6xHis-tagged, expressed in human embryonic kidney cells (protein)
chain: AQPWKALDPEQALYVYKRCYEDHLPAGSSRVTYLKSWNAWKLEPNDAVTHCYAKCVLIGLQLYEEKDKAFKSERIPVQHEAYKTLNEANSREVTEYQQALASINAGDGSCVALYNAYLPVHNKFVDLSRKLYHGTVEGAAKIYAAMPQIKQKGESFFAYCAKKIWGGYNKKEWKRGRNYELSGSSQFKKVIDCIFRGLRYMDDSGLKVDEVVRDFNLINKSDLEPEVRSVLASCTGTQAYDYYSCLLNSPVKEDFKNAFDFHELRSADYAFLLRGKVYEGPEQVKEEMKHLNTTVHF
modifications: left off: His6, C-terminal, state not stated
Plasma recalcification (time to OD = 0.025) (normal control plasma [2]; final concentration 5 μM): entirely unable to coagulate
Plasma recalcification (time to OD = 0.025) (normal control plasma [2]; serially diluted recombinant protein, versus Hepes buffer negative control): dose-dependent anticoagulant response
PT clotting time (extrinsic pathway) (normal control plasma [3]): did not have an observable effect
aPTT time to coagulation (intrinsic pathway) (normal control plasma [4]): significantly increased

B2: AngaD7L1: Recombinant Anopheles gambiae D7 long-form salivary protein, 6xHis-tagged, expressed in human embryonic kidney cells (protein, UniProt Q7PJ76 22-311, looked up)
Long form salivary protein …: FKALDPEEAWYVYERCHEDHLPSGPNRETYLKTWKFWKLEPNDAVTHCYVKCTLAGLQMYDEKTNTFKPETVPVQHEAYKSFTEVESSKVNELQQALSSLNAGSGSCAEVFNAYLPVHNKYVGVSRKIYHGTVDSVAKIYEAKPEIKKQEESFFAYCAKKALGANGKEGYTKLRDYELADSAEFRNAMDCVFRGFRYMDDSGLKVDEVVRDFNLINKSDLEPEVRSVLASCTGTQAYDYYSCLLNSPVKEDFRNAFYFHELRSANYGYLAMGKVYEGPEKVKEELKKLNY
modifications: 6xHis tag
Binding of other leukotrienes [5]: did not bind any other leukotriene
Effect on platelet aggregation ([6]; agonist 0.3 μM U-46619, protein 0.3 μM): reduced platelet aggregation
Effect on platelet aggregation ([6]; agonist 0.3 μM U-46619, protein 1 μM): platelet aggregation was inhibited
Effect on platelet aggregation ([6]; agonist 0.7 μM U-46619, protein 1 μM): platelet aggregation was inhibited
Effect on platelet aggregation ([6]; agonist 0.7 μM U-46619, protein 3 μM): inhibited platelet aggregation
Effect on platelet aggregation ([6]; agonist 1 μM arachidonic acid, protein at any concentration): no effect
Effect on platelet aggregation ([6]; agonist 1 μg/ml collagen, protein 0.3 μM): did not inhibit platelet aggregation
Effect on platelet aggregation ([6]; agonist 1 μg/ml collagen, protein 3 μM): reduced platelet aggregation
Effect on platelet aggregation ([6]; agonist 10 μg/ml collagen, protein 1 μM): no effect
LogIC50 of vasoconstriction to U-46619 ([7]; after AngaD7L1 washout): −8.10
fold reduction in effective constrictive potency of U-46619 ([7]; in presence of AngaD7L1 10 μM): ~70 fold
LogIC50 of vasoconstriction to U-46619 ([7]; in presence of AngaD7L1 10 μM): −6.4 and −6.38
